Experimental data: the RNAGym collection of RNA variant scans (doi:10.1126/science.aae0568)
This sample holds only a part of the variants without activity.

B1: tRNA (parent)
chain: GUUCCGUUGGCGUAAUGGUAACGCGUCUCCCUCCUAAGGAGAAGACUGCGGGUUCGAGUCCCGUACGGAACG

Variants of: B1
Assay: yeast fitness relative to wild type (ratio to wild type); higher = fitter; tRNA-Arg(CCU), competitive growth, 37 C, YPD
Method in brief: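 Gene amplicons from the start population and from each of six end populations were read by 100-nucleotide paired-end sequencing. Those end populations came from pooled Saccharomyces cerevisiae strains carrying tRNA-Arg(CCU) gene variants at the native locus, competed in YPD at 37°C for 24 hours. Fitness relative to wild type was worked out from changes in genotype frequencies. Genotypes needed ≥ 100 starting reads, and estimates < 0.5 were set to 0.5.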

| Variant | yeast fitness |
| --- | --- |
| GUUCCGUUAGCGUAAUGGUAACGGGUCUCCCUCCUAAGCAGAAGACUGCGGGUUCCAGUCCCGUACGGAACG [G9A C24G G39C G56C] | ≤ 0.5 |
| GUUCCGUUAGCGUAAUGGUAACGUGUCUCCCUCCUAAGGUGAAGACUGCGGGUUCGAGUCCCGUACGCAACG [G9A C24U A40U G68C] | ≤ 0.5 |
| GUUCCGUUAGCGUAAUGGUAACGUGUCUCCCGCCUAAGGAGAAGACUGCGGGUUCGAGUCCCGUACGGAACG [G9A C24U U32G] | ≤ 0.5 |
| GUUCCGUUAGCGUAAUGGUAACGCGUAUCCCUCCUAAGGAGAAGACUGCGGGUUCGAGUCCCGUACGGAACG [G9A C27A] | 0.955 |
| GUUCCGUUAGCGUAAUGGUAACGCGUAUCCCUCCUAAGGAGCAGACUGGGCGUUCGAGUCCCGUCCGGAACG [G9A C27A A42C C49G G51C A65C] | ≤ 0.5 |
| GUUCCGUUAGCGUAAUGGUAACGCGUGUCCCUCCUAAGGGGAAGACUGCGGAUUCGAGUCCCGUACGGAACG [G9A C27G A40G G52A] | ≤ 0.5 |
| GUUCCGUUAGCGUAAUGGUAACGCGUGUCCUUCCUAAGGAGAAGAGUGCGCGUUCGAGUCCCGUACGGAUCG [G9A C27G C31U C46G G51C A70U] | ≤ 0.5 |
| GUUCCGUUAGCGUAAUGGUAACGCGUGUCCUUCCUAAGGAGAAGAGUGCGCAUUCGAGUCCCGUACGGAACG [G9A C27G C31U C46G G51C G52A] | ≤ 0.5 |
| GUUCCGUUAGCGUAAUGGUAACGCGUGUCCCUCAUAAGGAGAAGAGUGCGGGUUAGAGUCCCGUACGGAACG [G9A C27G C34A C46G C55A] | 0.508 |
| GUUCCGUUAGCGUAAUGGUAACGCGUGUCCCUCUUAAGGAGAAGACUGCGGGUUCGAGUCCCGUACGGAACG [G9A C27G C34U] | ≤ 0.5 |
| GUUCCGUUAGCGUAAUGGUAACGCGUGUCCCUCCAAAGGAGAAGACUGCGGGUUCGAGUCCCGUACGGAACG [G9A C27G U35A] | ≤ 0.5 |
| GUUCCGUUAGCGUAAUGGUAACGCGUUUCCCUCCUAAGGACAAGACUGCGGGUUCGAGUCCCGUACGGAACG [G9A C27U G41C] | 0.618 |
| GUUCCGUUAGCGUAAUGGUAACGCGUCUACCUCCUAGGGAGAAGACUGCGGGUUCGAGUCCCGUACGGAACG [G9A C29A A37G] | 0.513 |
| GUUCCGUUAGCGUAAUGGUAACGCGUCUACCUCCUAAGGAGAAGACUGCGGGUUCCAGUCCCGUACGGAACG [G9A C29A G56C] | ≤ 0.5 |
| GUUCCGUUAGCGUAAUGGUAACGCGUCUGCCUCCUAAGGAGAAGACUGCGGGUUCGAGUCCCAUACGGAACG [G9A C29G G63A] | 0.525 |
| GUUCCGUUAGCGUAAUGGUAACGCGUCUUCCUCCUAAGGAGAAGACUGCGGGUUCGAGUCCCGUUCGGAACG [G9A C29U A65U] | ≤ 0.5 |
| GUUCCGUUAGCGUAAUGGUAACGCGUCUUCCACCUAAGGAGAUGACUGCGGGUUCGAGUCCCGUACGGAACG [G9A C29U U32A A43U] | 0.604 |
| GUUCCGUUAGCGUAAUGGUAACGCGUCUUCCUCCUAAGGAGAAGACUGCGGGUUCGAGACCCGUACGGAACG [G9A C29U U59A] | 0.561 |
| GUUCCGUUAGCGUAAUGGUAACGCGUCUUCCUCCUAAGGAGAAGACUGCGGGUUCGAGGCCCGUCCGGAACG [G9A C29U U59G A65C] | ≤ 0.5 |

| Variant | yeast fitness |
| --- | --- |
| GUUCCGUUAGCGUAAUGGUAACGCGUCUCACUCCUAAGGAGAAGACUGCGGGUUCGAGUCCCGUCCGGAACG [G9A C30A A65C] | 0.664 |
| GUUCCGUUAGCGUAAUGGUAACGCGUCUCGGUCCUAAGGAGAGGACUGCGGGUUCGAGUCCCGUGCGGAACG [G9A C30G C31G A43G A65G] | ≤ 0.5 |
| GUUCCGUUAGCGUAAUGGUAACGCGUCUCUCUCCUAAGGAGAAGACUGCGGGUUCGGGUCCCGUACGGAACG [G9A C30U A57G] | ≤ 0.5 |
| GUUCCGUUAGCGUAAUGGUAACGCGUCUCUCUACUUAGGAGAUGACUGCGGGUCCAAGUCCCGUACGGAACG [G9A C30U C33A A36U A43U U54C G56A] | 0.626 |
| GUUCCGUUAGCGUAAUGGUAACGCGUCUCUCUCCUAAGGAGAAAACUGCGGGUUCGAGUCCCGUACGGAACG [G9A C30U G44A] | 0.615 |
| GUUCCGUUAGCGUAAUGGUAACGCGUCUCCAUCCUAAGGACAAGACUGCGGGUUUGAGUCCCGUACGGAACG [G9A C31A G41C C55U] | ≤ 0.5 |
| GUUCCGUUAGCGUAAUGGUAACGCGUCUCCAUCCUAAGGAGAAGACAGCGGGUUCGAGUCCCGUACGGAACG [G9A C31A U47A] | ≤ 0.5 |
| GUUCCGUUAGCGUAAUGGUAACGCGUCUCCAUCCUAAGGAGAAGACCGCGGGUUCGAGUCCCGUACAGAACG [G9A C31A U47C G67A] | ≤ 0.5 |
| GUUCCGUUAGCGUAAUGGUAACGCGUCUCCGUCCUAAGGAGAAGACUGCGGGUUCGAGUCCCGUACGGAACG [G9A C31G] | 0.819 |
| GUUCCGUUAGCGUAAUGGUAACGCGUCUCCUUCCUAAGGAGAAGACUGCGGGUUCGAGUUCCGUGCGGAACG [G9A C31U C60U A65G] | ≤ 0.5 |
| GUUCCGUUAGCGUAAUGGUAACGCGUCUCCCUUCUAAGGAGAAGACCGCGGGUUCGAGUCCCGUACGGAACG [G9A C33U U47C] | ≤ 0.5 |
| GUUCCGUUAGCGUAAUGGUAACGCGUCUCCCUCAUAAGGAGAAGACUGCGGGUUCGAAUCCCGUACGGAACG [G9A C34A G58A] | 0.667 |
| GUUCCGUUAGCGUAAUGGUAACGCGUCUCCCUCGUAACGAGAAGACUGCGGGUUCGAGUCCCGUACGGAACG [G9A C34G G38C] | ≤ 0.5 |
| GUUCCGUUAGCGUAAUGGUAACGCGUCUCCCUCGUAAGGAGAAGACCGCGGGUUCGAGUCCCGUACGGAACG [G9A C34G U47C] | ≤ 0.5 |
| GUUCCGUUAGCGUAAUGGUAACGCGUCUCCCUCUUAAGGAGAAGAAUGCGGGUUCGAGUCCUGUACGGAACG [G9A C34U C46A C62U] | 0.546 |
| GUUCCGUUAGCGUAAUGGUAACGCGUCUCCCUCUUAAGGAGAAGACUGCGGGUUCGAGUCCCGUACAGAACG [G9A C34U G67A] | ≤ 0.5 |
| GUUCCGUUAGCGUAAUGGUAACGCGUCUCCCUCCUAAGGAGAAGAAUGCGGGUUCGAGUCCCGUACGGAACG [G9A C46A] | 0.91 |
| GUUCCGUUAGCGUAAUGGUAACGCGUCUCCCUCCUAAGGAGAAGAAUGCGGGUUUGAGUCCCGUACGGAACG [G9A C46A C55U] | 0.543 |
| GUUCCGUUAGCGUAAUGGUAACGCGUCUCCCUCCUAAGGAGAAGACUGCGGGUUGGAGUCCCGUACGGCACG [G9A C55G A69C] | 0.611 |
